Reference: ChEMBL document CHEMBL1130109, “Novel 99mTc aminobisthiolato/monothiolato "3 + 1" mixed ligand complexes: structure-activity relationships and preliminary in vivo validation as brain blood flow imaging agents” (J Med Chem, 1997)
Where “and” joins values, the source holds several entries; their conditions need not be identical. Equal values may be shown once.

How the values were obtained:
Mus musculus [1] = species: Mus musculus; experiment: Percentage biodistribution in mouse brain, 30 minutes post injection; format: ADME, organism-based; conditions: in vivo, 0.5 h
Method in brief: (§1)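 Male Swiss Albino mice (19–34g, at least five per group) were injected in the tail vein with HPLC-purified 99mTc complex in 50% methanol (0.1 mL, 2–3 μCi). Killed by cardiectomy under slight ether anesthesia at 5, 10, 30 or 60 min. Organs were excised, weighed and γ-counted against standards of 1% injected dose, as % ID/organ. Bladder plus excreted urine was not weighed. Stomach and intestines were not emptied.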

[2] = Partition coefficient (logD7.4); format: physicochemical; conditions: octanol/water, pH 7.4
Method in brief: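 HPLC-purified 99mTc complex (0.1 mL) was added to 2 mL each of 1-octanol and 0.125 M phosphate buffer, pH 7.4. The mix was vortexed and centrifuged at 5000 rpm for 5 min. Three 0.2 mL samples per layer were γ-counted. Mean cpm/mL of octanol was divided by that of buffer.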

Mus musculus [3] = species: Mus musculus; experiment: Percentage biodistribution in mouse brain, 10 minutes post injection; format: ADME, organism-based; conditions: in vivo; method in brief: as §1
Mus musculus [4] = species: Mus musculus; experiment: Biodistribution in mice lungs at 60 min of post injection; format: ADME, organism-based, Lung; conditions: in vivo, 1 h; method in brief: as §1
Mus musculus [5] = species: Mus musculus; experiment: Percentage biodistribution in mouse heart, 60 minutes post injection; format: ADME, organism-based; conditions: in vivo, 1 h; method in brief: as §1
Mus musculus [6] = species: Mus musculus; experiment: Percentage biodistribution in mouse liver, 10 minutes post injection; format: ADME, organism-based; conditions: in vivo; method in brief: as §1
Mus musculus [7] = species: Mus musculus; experiment: Percentage biodistribution in mouse heart, 30 minutes post injection; format: ADME, organism-based; conditions: in vivo, 0.5 h; method in brief: as §1
Mus musculus [8] = species: Mus musculus; experiment: Percentage biodistribution in mouse spleen; format: ADME, organism-based; conditions: in vivo; method in brief: as §1
Mus musculus [9] = species: Mus musculus; experiment: Percentage biodistribution in mouse brain, 5 minutes post injection; format: ADME, organism-based; conditions: in vivo; method in brief: as §1
Mus musculus [10] = species: Mus musculus; experiment: Percentage biodistribution in mouse intestine, 5 minutes post injection; format: ADME, organism-based; conditions: in vivo; method in brief: as §1
Mus musculus [11] = species: Mus musculus; experiment: Biodistribution in mice liver at 60 minutes of post injection; format: ADME, organism-based; conditions: in vivo, 1 h; method in brief: as §1
Mus musculus [12] = species: Mus musculus; experiment: Percentage biodistribution in mouse blood, 5 minutes post injection; format: ADME, organism-based; conditions: in vivo
Method in brief: (§2)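 Mice (Swiss Albino males, 19–34g, ≥5/group) received tail-vein HPLC-purified 99mTc complex (0.1 mL, 2–3 μCi, 50% methanol) and were killed by cardiectomy under ether at set times. Blood % ID was computed from measured activity and sample weight, with blood taken as 7% of body weight, against 1%-dose standards.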

Mus musculus [13] = species: Mus musculus; experiment: Percentage biodistribution in mouse liver, 30 minutes of post injection; format: ADME, organism-based; conditions: in vivo, 0.5 h; method in brief: as §1
Mus musculus [14] = species: Mus musculus; experiment: Percentage biodistribution in mouse heart, 5 minutes post injection; format: ADME, organism-based; conditions: in vivo; method in brief: as §1
Mus musculus [15] = species: Mus musculus; experiment: Percentage biodistribution in mouse liver, 5 minutes post injection; format: ADME, organism-based; conditions: in vivo; method in brief: as §1
Mus musculus [16] = species: Mus musculus; experiment: Percentage biodistribution in mouse blood, 60 minutes post injection; format: ADME, organism-based; conditions: in vivo, 1 h; method in brief: as §2
Mus musculus [17] = species: Mus musculus; experiment: Percentage biodistribution in mouse stomach; format: ADME, organism-based; conditions: in vivo; method in brief: as §1
Mus musculus [18] = species: Mus musculus; experiment: Percentage biodistribution in mouse intestine, 30 minutes post injection; format: ADME, organism-based; conditions: in vivo, 0.5 h; method in brief: as §1
Mus musculus [19] = species: Mus musculus; experiment: Percentage biodistribution in mousee lung, 5 minutes post injection; format: ADME, organism-based; conditions: in vivo; method in brief: as §1
Mus musculus [20] = species: Mus musculus; experiment: Percentage biodistribution in mouse intestine, 10 minutes post injection; format: ADME, organism-based; conditions: in vivo; method in brief: as §1
Mus musculus [21] = species: Mus musculus; experiment: Percentage biodistribution in mouse heart, 10 minutes post injection; format: ADME, organism-based; conditions: in vivo; method in brief: as §1
Mus musculus [22] = species: Mus musculus; experiment: Percentage biodistribution in mouse intestine, 60 minutes post injection; format: ADME, organism-based; conditions: in vivo, 1 h; method in brief: as §1
Mus musculus [23] = species: Mus musculus; experiment: Biodistribution in mice bladder plus excreted urine was determined; format: ADME, organism-based; conditions: in vivo; method in brief: as §1
Mus musculus [24] = species: Mus musculus; experiment: Percentage biodistribution in mouse lung, 30 minutes post injection; format: ADME, organism-based; conditions: in vivo, 0.5 h; method in brief: as §1
Mus musculus [25] = species: Mus musculus; experiment: Percentage biodistribution in mouse blood, 10 minutes post injection; format: ADME, organism-based; conditions: in vivo; method in brief: as §2
Mus musculus [26] = species: Mus musculus; experiment: Biodistribution in mice lungs at 10 min of post injection; format: ADME, organism-based, Lung; conditions: in vivo; method in brief: as §1
Mus musculus [27] = species: Mus musculus; experiment: Percentage biodistribution in mouse blood, 30 minutes post injection; format: ADME, organism-based; conditions: in vivo, 0.5 h; method in brief: as §2
Mus musculus [28] = species: Mus musculus; experiment: Percentage biodistribution in mouse brain, 60 minutes post injection; format: ADME, organism-based; conditions: in vivo, 1 h; method in brief: as §1
[29] = Retention ratio is measured as the brain uptake (%ID/organ) at 30 min pi divided by the brain uptake at 5 min pi.; format: functional
Method in brief: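 Brain % ID/organ in tail-vein-injected male Swiss Albino mice (0.1 mL, 2–3 μCi purified 99mTc complex in 50% methanol; γ-counted after cardiectomy under ether). Mean brain % ID/organ at 30 min pi was divided by the mean at 5 min pi.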

[30] = % ID/gram in brain divided by %ID/gram in blood at 60 minutes.; format: functional, tissue-based
Method in brief: (§3)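 Male Swiss Albino mice (19–34g, at least five per group) got HPLC-purified 99mTc complex in 50% methanol, 0.1 mL, 2–3 μCi, by tail vein. They were killed by cardiectomy under light ether at 5, 10, 30 or 60 min. % ID/g (% ID/organ ÷ organ weight) of brain was divided by that of blood; blood assumed 7% of body weight.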

[31] = % ID/gram in brain divided by %ID/gram in blood at 10 minutes.; format: functional, tissue-based; method in brief: as §3
[32] = % ID/gram in brain divided by %ID/gram in blood at 5 minutes.; format: functional, tissue-based; method in brief: as §3

With “[4-methoxythio)phenolato][N,N-bis(2-mercaptoethyl)-N',N'-diethylethylenediamine] oxotechnetium [listing 1 of 2 here]” the ID/organ (Mus musculus [1]) was 0.56% and 1.71%, the logD [2] was 2.54 and 2.63 and the ID/organ (Mus musculus [3]) was 2.47%. The ID/organ (Mus musculus [4]) was 1.79%, the ID/organ (Mus musculus [5]) was 0.12% and the ID/organ (Mus musculus [6]) was 14.14%. The ID/organ (Mus musculus [7]) was 0.28% and 0.19%, the ID/organ (Mus musculus [8]) was 0.61% and 0.21% and the ID/organ (Mus musculus [9]) was 2.26% and 3.01%. The ID/organ (Mus musculus [10]) was 9.22% and 8.31%, the ID/organ (Mus musculus [11]) was 35.12% and the ID/organ (Mus musculus [12]) was 6.09% and 2.02%. The ID/organ (Mus musculus [13]) was 27.33% and 25.58%, the ID/organ (Mus musculus [14]) was 0.81% and 0.74% and the ID/organ (Mus musculus [15]) was 17.06% and 10.73%. The ID/organ (Mus musculus [16]) was 1.21%, the ID/organ (Mus musculus [17]) was 2.43% and 2.34% and the ID/organ (Mus musculus [18]) was 21.19% and 18.99%. For the same substance, the ID/organ (Mus musculus [19]) was 11.03% and 15.37%, the ID/organ (Mus musculus [20]) was 9.61% and the ID/organ (Mus musculus [21]) was 0.46%. For the same substance, the ID/organ (Mus musculus [22]) was 33.7%, the ID/organ (Mus musculus [23]) was 2.24% and 6.87% and the ID/organ (Mus musculus [24]) was 3.49% and 3.09%. For the same substance, the ID/organ (Mus musculus [25]) was 1.53%, the ID/organ (Mus musculus [26]) was 9.78% and the ID/organ (Mus musculus [27]) was 5.14% and 1.29%. For the same substance, the ID/organ (Mus musculus [28]) was 1.54%.

For “[4-methoxythio)phenolato][N,N-bis(2-mercaptoethyl)-N',N'-diethylethylenediamine] oxotechnetium [listing 2 of 2 here]”, the Retention ratio [29] was 0.25 and 0.57, the Ratio [30] was 4.23 and the Ratio [31] was 4.71. The Ratio [32] was 1.7 and 4.43.
